# Measured values published in ChEMBL document CHEMBL1153621, “Regioselective reaction: synthesis, characterization and pharmacological studies of some new Mannich bases derived from 1,2,4-triazoles” (2009).
# Key:
# Assay type in all cases: functional
# Pseudomonas aeruginosa = test: Antibacterial activity against Pseudomonas aeruginosa after 16 to 18 hrs by serial dilution method
# Outline: (§1)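 MIC by serial dilution: compound dissolved in serially diluted DMF, a standard drop of prepared culture added to each dilution, incubated 16–18 h at 37 °C; MIC taken as the endpoint.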
# Staphylococcus aureus = test: Antibacterial activity against Staphylococcus aureus after 16 to 18 hrs by serial dilution method; outline: as §1
# Candida albicans = test: Antifungal activity against Candida albicans after 16 to 18 hrs by serial dilution method; outline: as §1
# Bacillus subtilis = test: Antibacterial activity against Bacillus subtilis after 16 to 18 hrs by serial dilution method; outline: as §1
# Escherichia coli = test: Antibacterial activity against Escherichia coli after 16 to 18 hrs by serial dilution method; outline: as §1
SMILES,MIC (Pseudomonas aeruginosa),MIC (Staphylococcus aureus),MIC (Candida albicans),MIC (Bacillus subtilis),MIC (Escherichia coli)
Cc1ccc(-c2n[nH]cc2/C=N/n2c(-c3ccccc3)nn(CN3CCN(C)CC3)c2=S)cc1,3 µg/mL,6 µg/mL,3 µg/mL,12.5 µg/mL,6 µg/mL
CCCc1nn(CN2CCN(C)CC2)c(=S)n1/N=C/c1c[nH]nc1-c1ccc(Cl)cc1,3 µg/mL,3 µg/mL,3 µg/mL,3 µg/mL,3 µg/mL
COc1ccc(-c2n[nH]cc2/C=N/n2c(C)nn(CN3CCN(C)CC3)c2=S)cc1,1.5 µg/mL,6 µg/mL,6 µg/mL,6 µg/mL,6 µg/mL
Cc1n[nH]cc1/C=N/n1c(-c2ccccc2)nn(CN2CCN(C)CC2)c1=S,12.5 µg/mL,12.5 µg/mL,6 µg/mL,12.5 µg/mL,6 µg/mL
CCCc1nn(CN2CCN(C)CC2)c(=S)n1/N=C/c1c[nH]nc1-c1ccc(OC)cc1,6 µg/mL,6 µg/mL,6 µg/mL,12.5 µg/mL,12.5 µg/mL
Cc1ccc(-c2n[nH]cc2/C=N/n2c(C)nn(CN3CCN(C)CC3)c2=S)cc1,12.5 µg/mL,12.5 µg/mL,6 µg/mL,6 µg/mL,6 µg/mL
CCCc1nn(CN2CCN(C)CC2)c(=S)n1/N=C/c1c[nH]nc1-c1ccccc1,12.5 µg/mL,6 µg/mL,6 µg/mL,6 µg/mL,12.5 µg/mL
Cc1n[nH]cc1/C=N/n1c(C)nn(CN2CCN(C)CC2)c1=S,6 µg/mL,12.5 µg/mL,6 µg/mL,6 µg/mL,6 µg/mL
COc1ccc(-c2n[nH]cc2/C=N/n2c(-c3ccccc3)nn(CN3CCN(C)CC3)c2=S)cc1,3 µg/mL,6 µg/mL,6 µg/mL,6 µg/mL,6 µg/mL
Cc1nn(CN2CCN(C)CC2)c(=S)n1/N=C/c1c[nH]nc1-c1ccccc1,6 µg/mL,6 µg/mL,6 µg/mL,6 µg/mL,12.5 µg/mL
CCCc1nn(CN2CCN(C)CC2)c(=S)n1/N=C/c1c[nH]nc1-c1ccc(C)cc1,6 µg/mL,6 µg/mL,6 µg/mL,12.5 µg/mL,6 µg/mL
CN1CCN(Cn2nc(-c3ccccc3)n(/N=C/c3c[nH]nc3-c3ccccc3)c2=S)CC1,6 µg/mL,6 µg/mL,6 µg/mL,12.5 µg/mL,6 µg/mL
OC(Cn1cncn1)(Cn1cncn1)c1ccc(F)cc1F [FLUCONAZOLE],,,6 µg/mL,,
NC(=O)N/N=C/c1ccc([N+](=O)[O-])o1 [NITROFURAZONE],12.5 µg/mL,12.5 µg/mL,,12.5 µg/mL,6 µg/mL
